Assays:
Cannabinoid receptor 2 = Cannabinoid receptor 2 (Homo sapiens, UniProt P34972); assay: Displacement of [3H]WIN-55212-2 from human CB2 receptor expressed in CHOK1 cells by liquid scintillation spectrometry; format: cell-based, CHO-K1
Method in brief: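 Membranes from CHO K-1 cells transfected with human CB2, prepared as for cerebellum. About 10 µg membrane incubated with radioligand and varied test concentrations in TME buffer plus 0.5% fatty-acid-free BSA, 1 h at 30 °C. Filtered through PEI-soaked GF/B filters. Nonspecific binding defined with 1 µM WIN55,212-2. IC50 by nonlinear regression, triplicates, three independent experiments.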

[1] = Selectivity ratio of IC50 for human CB2 receptor to IC50 for Sprague-Dawley rat CB1 receptor
Method in brief: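 Ratio of CB2 IC50 to CB1 IC50. Both come from radioligand competition on membranes incubated 1 h at 30 °C in TME/0.5% BSA: rat cerebellar membranes for CB1, human CB2-transfected CHO K-1 membranes for CB2. IC50 by nonlinear regression from three independent triplicate experiments.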

Cannabinoid receptor 1 = Cannabinoid receptor 1 (Rattus norvegicus, UniProt P20272); assay: Displacement of [3H]CP-55940 from CB1 receptor in Sprague-Dawley rat cerebellum by liquid scintillation spectrometry
Sequence of Cannabinoid receptor 1 (P20272 whole entry): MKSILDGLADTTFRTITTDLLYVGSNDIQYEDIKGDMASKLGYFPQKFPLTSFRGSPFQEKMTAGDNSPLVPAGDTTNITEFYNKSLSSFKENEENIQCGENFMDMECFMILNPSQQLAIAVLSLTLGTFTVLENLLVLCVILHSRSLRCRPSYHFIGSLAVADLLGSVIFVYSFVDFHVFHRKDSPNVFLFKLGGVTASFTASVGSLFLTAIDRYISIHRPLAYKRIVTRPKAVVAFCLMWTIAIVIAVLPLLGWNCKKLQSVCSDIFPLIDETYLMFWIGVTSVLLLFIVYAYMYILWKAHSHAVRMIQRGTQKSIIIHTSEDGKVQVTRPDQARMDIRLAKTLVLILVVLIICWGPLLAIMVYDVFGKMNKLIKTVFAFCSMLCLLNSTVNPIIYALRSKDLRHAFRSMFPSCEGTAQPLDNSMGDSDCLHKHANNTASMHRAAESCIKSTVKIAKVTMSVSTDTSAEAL
Method in brief: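 Cerebella from male rats (200-300 g) homogenized in TME buffer (50 mM Tris-HCl, 1 mM EDTA, 3 mM MgCl2, pH 7.4), centrifuged 48000g 30 min at 4 °C. About 10 µg membrane incubated with radioligand and varied test concentrations in TME plus 0.5% fatty-acid-free BSA, 1 h at 30 °C. Filtered through PEI-soaked GF/B filters. […] IC50 by nonlinear regression, triplicates, three independent experiments.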

Mus musculus = assay: Reduction in body weight in diet-induced obese C57BL/6J mouse model at 10 mg/kg, po after 14 days; format: functional; parameters: scale not given: the % may be the effect or the level left
Method in brief: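 Male C57BL/6J DIO mice over 38 g, singly housed on a 12 h/12 h light/dark cycle with free access to food and water, habituated at least 7 days, tested during the light period. Compound dissolved fresh daily in deionized water with 10% DMSO, given orally at 10 mL/kg daily for 14 days. Vehicle controls n=5, treated groups n=6. Body weight recorded daily.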

Sequence of Cannabinoid receptor 2 (P34972 whole entry): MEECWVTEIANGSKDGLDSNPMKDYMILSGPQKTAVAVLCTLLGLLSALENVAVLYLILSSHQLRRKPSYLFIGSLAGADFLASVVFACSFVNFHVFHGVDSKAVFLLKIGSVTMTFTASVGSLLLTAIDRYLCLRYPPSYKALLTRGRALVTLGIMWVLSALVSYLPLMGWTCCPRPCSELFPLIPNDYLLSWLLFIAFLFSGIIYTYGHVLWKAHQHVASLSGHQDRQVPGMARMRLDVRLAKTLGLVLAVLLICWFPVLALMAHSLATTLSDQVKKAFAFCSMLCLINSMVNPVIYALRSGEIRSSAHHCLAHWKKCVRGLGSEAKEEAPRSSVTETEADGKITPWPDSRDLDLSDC

| IC50 (Cannabinoid receptor 2) [nM] | Ratio IC50 [1] | IC50 (Cannabinoid receptor 1) [nM] | SMILES | Activity (Mus musculus) [%] |
| --- | --- | --- | --- | --- |
| 979 | 48 |  | CC(C)(C)c1nnc(-c2nn(-c3ccc(Cl)cc3Cl)c(-c3ccc(Cl)cc3)c2Cn2cccn2)o1 |  |
|  |  | 51.9 | Cc1c(-c2nnc(Cc3ccccn3)o2)nn(-c2ccc(Cl)cc2Cl)c1-c1ccc(Cl)cc1 |  |
| 1120 | 76 |  | CC(C)(C)c1nnc(-c2nn(-c3ccc(Cl)cc3Cl)c(-c3ccc(Cl)cc3)c2CF)o1 |  |
| 1670 | 107 |  | COC(=O)NCc1c(-c2nnc(C(C)(C)C)o2)nn(-c2ccc(Cl)cc2Cl)c1-c1ccc(Cl)cc1 |  |
| 2330 | 355 | 6.57 | CCc1c(-c2nnc(C(C)(C)C)o2)nn(-c2ccc(Cl)cc2Cl)c1-c1ccc(Cl)cc1 |  |
|  |  | 35 | CCCCc1nnc(-c2nn(-c3ccc(Cl)cc3Cl)c(-c3ccc(Cl)cc3)c2C)o1 |  |
|  |  | 12 | Cc1c(-c2nnc(C3CCCCC3)o2)nn(-c2ccc(Cl)cc2Cl)c1-c1ccc(Cl)cc1 |  |
|  |  | 281 | Cc1c(-c2nnc(-c3ccccc3)o2)nn(-c2ccc(Cl)cc2Cl)c1-c1ccc(Cl)cc1 |  |
| 375 | 24 |  | COCc1c(-c2nnc(C(C)(C)C)o2)nn(-c2ccc(Cl)cc2Cl)c1-c1ccc(Cl)cc1 |  |
| 1410 | 186 | 7.59 | Cc1c(-c2nnc(C(C)(C)C)o2)nn(-c2ccc(Cl)cc2Cl)c1-c1ccc(Cl)cc1 |  |
|  |  | 25 | Cc1c(-c2nnc(C(C)C)o2)nn(-c2ccc(Cl)cc2Cl)c1-c1ccc(Cl)cc1 |  |
| 1240 | 1140 | 1.09 | Cc1ccc(C2(c3nnc(-c4nn(-c5ccc(Cl)cc5Cl)c(-c5ccc(Cl)cc5)c4Cn4cncn4)o3)CC2)cc1 |  |
|  |  | 8.42 | Cc1c(-c2nnc(C(C)(C)c3ccccc3)o2)nn(-c2ccc(Cl)cc2Cl)c1-c1ccc(Cl)cc1 |  |
| 3320 | 110 | 30.3 | CC(C)(C)c1nnc(-c2nn(-c3ccc(Cl)cc3Cl)c(-c3ccc(Cl)cc3)c2C2CC2)o1 |  |
|  |  | 15.1 | CCCCC(C)c1nnc(-c2nn(-c3ccc(Cl)cc3Cl)c(-c3ccc(Cl)cc3)c2C)o1 (configuration not stated) |  |
|  |  | 13.1 | Cc1c(-c2nnc(C3CCC3)o2)nn(-c2ccc(Cl)cc2Cl)c1-c1ccc(Cl)cc1 |  |
| 954 | 482 | 1.98 | CC1(c2nnc(-c3nn(-c4ccc(Cl)cc4Cl)c(-c4ccc(Cl)cc4)c3Cn3cncn3)o2)CC1 |  |
| 1050 | 62 |  | C=Cc1c(-c2nnc(C(C)(C)C)o2)nn(-c2ccc(Cl)cc2Cl)c1-c1ccc(Cl)cc1 |  |
|  |  | 19.2 | Cc1c(-c2nnc(Cc3ccccc3)o2)nn(-c2ccc(Cl)cc2Cl)c1-c1ccc(Cl)cc1 |  |
| 1670 | 74 |  | CC(C)(C)c1nnc(-c2nn(-c3ccc(Cl)cc3Cl)c(-c3ccc(Cl)cc3)c2C(C)(C)O)o1 |  |
| 376 | 20 |  | CC(C)(C)c1nnc(-c2nn(-c3ccc(Cl)cc3Cl)c(-c3ccc(Cl)cc3)c2Cn2ccnc2)o1 |  |
|  |  | 10.4 | CCC(C)(C)c1nnc(-c2nn(-c3ccc(Cl)cc3Cl)c(-c3ccc(Cl)cc3)c2C)o1 |  |

| IC50 (Cannabinoid receptor 2) [nM] | Ratio IC50 [1] | IC50 (Cannabinoid receptor 1) [nM] | SMILES | Activity (Mus musculus) [%] |
| --- | --- | --- | --- | --- |
| 1050 | 1840 | 0.57 | Clc1ccc(C2(c3nnc(-c4nn(-c5ccc(Cl)cc5Cl)c(-c5ccc(Br)cc5)c4Cn4cncn4)o3)CC2)cc1 |  |
| 2040 | 84 |  | CC(C)(C)c1nnc(-c2nn(-c3ccc(Cl)cc3Cl)c(-c3ccc(Cl)cc3)c2COc2ccccn2)o1 |  |
| 539 | 88 |  | CC(C)(C)c1nnc(-c2nn(-c3ccc(Cl)cc3Cl)c(-c3ccc(Cl)cc3)c2CC#N)o1 |  |
| 1300 | 58 |  | CC(=O)OCc1c(-c2nnc(C(C)(C)C)o2)nn(-c2ccc(Cl)cc2Cl)c1-c1ccc(Cl)cc1 |  |
| > 10000 | > 299 | 33.5 | CCCc1c(-c2nnc(C(C)(C)C)o2)nn(-c2ccc(Cl)cc2Cl)c1-c1ccc(Cl)cc1 |  |
|  |  |  | Cc1c(-c2nnc(C3(C(F)(F)F)CC3)o2)nn(-c2ccc(Cl)cc2Cl)c1-c1ccc(Cl)cc1 | 22.8 |
|  |  | 10.9 | Cc1c(-c2nnc(C(C)c3ccccc3)o2)nn(-c2ccc(Cl)cc2Cl)c1-c1ccc(Cl)cc1 (configuration not stated) |  |
| 1810 | 124 | 14.6 | CC(C)(C)c1nnc(-c2nn(-c3ccc(Cl)cc3Cl)c(-c3ccc(Cl)cc3)c2CO)o1 |  |
| > 10000 | > 1110 | 9 | COC(=O)NC(C)c1c(-c2nnc(C(C)(C)C)o2)nn(-c2ccc(Cl)cc2Cl)c1-c1ccc(Cl)cc1 (configuration not stated) |  |
| 1480 | 71 |  | CC(=O)SCc1c(-c2nnc(C(C)(C)C)o2)nn(-c2ccc(Cl)cc2Cl)c1-c1ccc(Cl)cc1 |  |
| 924 | 66 |  | CC(F)c1c(-c2nnc(C(C)(C)C)o2)nn(-c2ccc(Cl)cc2Cl)c1-c1ccc(Cl)cc1 (configuration not stated) |  |
|  |  | 0.86 | C[C@H](NC(=O)C(C)(C)Oc1ccc(C(F)(F)F)cn1)[C@@H](Cc1ccc(Cl)cc1)c1cccc(C#N)c1 [TARANABANT] |  |
| 736 | 96 |  | CC(C)(C)c1nnc(-c2nn(-c3ccc(Cl)cc3Cl)c(-c3ccc(Cl)cc3)c2Cn2cnnn2)o1 |  |
| 407 | 145 | 2.81 | CC1(c2nnc(-c3nn(-c4ccc(Cl)cc4Cl)c(-c4ccc(Br)cc4)c3Cn3cncn3)o2)CC1 |  |
|  |  | 10.4 | CCC(C)c1nnc(-c2nn(-c3ccc(Cl)cc3Cl)c(-c3ccc(Cl)cc3)c2C)o1 (configuration not stated) |  |
| 1480 | 670 |  | Clc1ccc(-c2c(Cn3cncn3)c(-c3nnc(C4(c5ccc(Cl)cc5)CC4)o3)nn2-c2ccc(Cl)cc2Cl)cc1 |  |
| 680 | 202 | 3.37 | CC(C)(C)c1nnc(-c2nn(-c3ccc(Cl)cc3Cl)c(-c3ccc(Cl)cc3)c2Cn2ncnn2)o1 |  |
| 579 | 432 | 1.34 | Cc1ccc(C2(c3nnc(-c4nn(-c5ccc(Cl)cc5Cl)c(-c5ccc(Br)cc5)c4Cn4cncn4)o3)CC2)cc1 |  |
| 242 | 252 | 0.96 | Clc1ccc(-n2nc(-c3nnc(C4(c5ccccc5)CC4)o3)c(Cn3cncn3)c2-c2ccc(Br)cc2)c(Cl)c1 |  |
| 2820 | 157 | 18 | CC(C)c1c(-c2nnc(C(C)(C)C)o2)nn(-c2ccc(Cl)cc2Cl)c1-c1ccc(Cl)cc1 |  |
|  |  | 160 | CCCc1nnc(-c2nn(-c3ccc(Cl)cc3Cl)c(-c3ccc(Cl)cc3)c2C)o1 |  |
| 1130 |  |  | Clc1ccc(-c2c(Cn3cncn3)c(-c3nnc(C4(c5ccccc5)CC4)o3)nn2-c2ccc(Cl)cc2Cl)cc1 |  |

| SMILES | IC50 (Cannabinoid receptor 2) [nM] | Ratio IC50 [1] | IC50 (Cannabinoid receptor 1) [nM] | Activity (Mus musculus) [%] |
| --- | --- | --- | --- | --- |
| Cc1c(-c2nnc(C(C)(C)c3ccc(Cl)cc3)o2)nn(-c2ccc(Cl)cc2Cl)c1-c1ccc(Cl)cc1 |  |  | 4.78 |  |
| FC(F)(F)C1(c2nnc(-c3nn(-c4ccc(Cl)cc4Cl)c(-c4ccc(Br)cc4)c3Cn3cncn3)o2)CC1 | 948 | 1020 | 0.93 | 29.3 |
| CC(C)(C)c1nnc(-c2nn(-c3ccc(Cl)cc3Cl)c(-c3ccc(Cl)cc3)c2C(=O)O)o1 |  |  | > 10000 |  |
| CCC(CC)c1nnc(-c2nn(-c3ccc(Cl)cc3Cl)c(-c3ccc(Cl)cc3)c2C)o1 |  |  | 31.7 |  |
| CC(O)c1c(-c2nnc(C(C)(C)C)o2)nn(-c2ccc(Cl)cc2Cl)c1-c1ccc(Cl)cc1 (configuration not stated) | 1890 | 187 |  |  |
| CC(C)(C)c1nnc(-c2nn(-c3ccc(Cl)cc3Cl)c(-c3ccc(Cl)cc3)c2Cn2ccnn2)o1 | 1120 | 88 |  |  |
| FC(F)(F)C1(c2nnc(-c3nn(-c4ccc(Cl)cc4Cl)c(-c4ccc(Cl)cc4)c3Cn3cncn3)o2)CC1 | 1750 | 1160 | 1.51 | 29.5 |
| CCCCC(C)(C)c1nnc(-c2nn(-c3ccc(Cl)cc3Cl)c(-c3ccc(Cl)cc3)c2C)o1 |  |  | 14.7 |  |
| Cc1c(-c2nnc(C3CCCCCC3)o2)nn(-c2ccc(Cl)cc2Cl)c1-c1ccc(Cl)cc1 |  |  | 26.5 |  |
| C=C(C)c1c(-c2nnc(C(C)(C)C)o2)nn(-c2ccc(Cl)cc2Cl)c1-c1ccc(Cl)cc1 | 1730 | 358 |  |  |
| CC(C)(C)c1nnc(-c2nn(-c3ccc(Cl)cc3Cl)c(-c3ccc(Cl)cc3)c2Cn2cncn2)o1 | 804 | 341 |  |  |
| CC(C)(C)c1nnc(-c2nn(-c3ccc(Cl)cc3Cl)c(-c3ccc(Cl)cc3)c2COc2ccccc2)o1 | 5910 | 204 |  |  |
| CCCCCc1nnc(-c2nn(-c3ccc(Cl)cc3Cl)c(-c3ccc(Cl)cc3)c2C)o1 |  |  | 71.8 |  |
| CC(C)(C)c1nnc(-c2nn(-c3ccc(Cl)cc3Cl)c(-c3ccc(Br)cc3)c2Cn2cncn2)o1 | 513 | 187 |  |  |

Source: ChEMBL document CHEMBL1152292, “Biarylpyrazolyl oxadiazole as potent, selective, orally bioavailable cannabinoid-1 receptor antagonists for the treatment of obesity” (J Med Chem, 2008)
